Experimental data reported in ChEMBL document CHEMBL1275449, “Potent in vitro antifungal activities of naturally occurring acetylenic acids” (Antimicrob Agents Chemother, 2008).
≈ marks a conversion by molar mass, not a printed value.

What was measured:
Trichophyton rubrum [1] = experiment: Antifungal activity against Trichophyton rubrum ATCC 10218 by CLSI method; type: functional, organism-based
Procedure, shortened: (§1)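 Growth scraped from 1- to 6-week-old potato dextrose slants and filtered through Miracloth. Diluted in 5% Alamar blue-RPMI 1640 (MOPS pH 7.0) to 2.7 × 10⁴ CFU/ml. Eleven twofold dilutions in duplicate. Fluorescence at 544 nm excitation/590 nm emission read before and after 35°C, 5 days. IC50 fitted from percent growth. MIC taken as no detectable growth; MFC from clear or blue wells plated on PD agar.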

Trichophyton rubrum [2] = experiment: Antifungal activity against Trichophyton rubrum ATCC MYA-4438 by CLSI method; type: functional, organism-based; procedure, shortened: as §1
[3] = system: Trichophyton mentagrophytes; experiment: Antifungal activity against Trichophyton mentagrophytes ATCC 9533 by CLSI method; type: functional, organism-based; procedure, shortened: as §1
[4] = system: Trichophyton mentagrophytes; experiment: Antifungal activity against Trichophyton mentagrophytes ATCC MYA-4439 by CLSI method; type: functional, organism-based; procedure, shortened: as §1
Cryptococcus neoformans [5] = experiment: Antifungal activity against Cryptococcus neoformans ATCC 66031 after 72 hrs by CLSI method; type: functional, organism-based; conditions: ATCC 66031, 72 h
Procedure, shortened: (§2)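 SD broth replaced RPMI because growth in RPMI was poor; other CLSI conditions were kept. Inoculum was 1.5 × 10³ CFU/ml from colonies on SD agar, checked by plating. Twofold serial dilutions (11 concentrations) in 20% DMSO-saline were tested in duplicate. OD530 was read before and after incubation at 35°C for 72 h. Percent growth gave IC50; the MIC is the lowest concentration with no detectable growth.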

Cryptococcus neoformans [6] = experiment: Antifungal activity against Cryptococcus neoformans ATCC 90113 after 72 hrs by CLSI method; type: functional, organism-based; conditions: ATCC 90113, 72 h; procedure, shortened: as §2
Candida tropicalis = experiment: Antifungal activity against Candida tropicalis ATCC 750 after 48 hrs by CLSI method; type: functional, organism-based; conditions: ATCC 750, 48 h
Procedure, shortened: (§3)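 Yeast suspensions made from 3-5 colonies off 24-72 h SD agar plates in saline. They were diluted by OD630 standard curve in RPMI 1640 (0.2% dextrose, 0.03% glutamine, 0.165 M MOPS, pH 7.0) to 1.5 × 10³ CFU/ml. Twofold dilutions (11 concentrations, 20% DMSO-saline) run in duplicate. OD530 read before and after 35°C, 48 h. Line values are top test concentrations; no-growth endpoints give MIC/MFC.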

Candida parapsilosis = experiment: Antifungal activity against Candida parapsilosis ATCC 22019 after 48 hrs by CLSI method; type: functional, organism-based; conditions: Lodderomyces parapsilosis, ATCC 22019, 48 h; procedure, shortened: as §3
Pichia kudriavzevii = experiment: Antifungal activity against Candida krusei ATCC 6258 after 48 hrs by CLSI method; type: functional, organism-based; conditions: ATCC 6258, 48 h
Procedure, shortened: (§4)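 Candida inocula came from 24–72-h SD agar colonies suspended in saline. They were diluted by OD630 standard curve into RPMI 1640 (0.2% dextrose, 0.03% glutamine, 0.165 M MOPS, pH 7.0) to 1.5 × 10³ CFU/ml. Compounds were run as 11 twofold dilutions in 20% DMSO-saline, in duplicate, at 35°C for 48 h, with OD530 read before and after. Percent growth at the top concentration, IC50, MIC, and MFC (SD agar plating) were derived.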

Nakaseomyces glabratus = experiment: Antifungal activity against Candida glabrata ATCC 90030 after 48 hrs by CLSI methodCandida glabrata; type: functional, organism-based; conditions: ATCC 90030, 48 h; procedure, shortened: as §4
Candida albicans [7] = experiment: Antifungal activity against Fluconazole resistant Candida albicans clinical isolate 17 after 48 hrs by CLSI method; type: functional, organism-based
Procedure, shortened: (§5)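 CLSI broth microdilution. Colonies from 24–72 h SD agar suspended in saline and sized by OD630 standard curve. Inoculum 1.5 × 10³ CFU/ml (final) in RPMI 1640 (0.2% dextrose, 0.03% glutamine, 0.165 M MOPS, pH 7.0). Twofold dilutions (11 levels) from 20% DMSO-saline, in duplicate. 35°C for 48 h, OD530 read before and after. IC50 fitted from % growth. MIC: no detectable growth. MFC: subculture onto SD agar.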

Candida albicans [8] = experiment: Antifungal activity against Fluconazole resistant Candida albicans clinical isolate 1 after 48 hrs by CLSI method; type: functional, organism-based; procedure, shortened: as §5
Candida albicans [9] = experiment: Antifungal activity against Candida albicans ATCC 200955 after 48 hrs by CLSI method; type: functional, organism-based; conditions: ATCC 200955, 48 h; procedure, shortened: as §5
Candida albicans [10] = experiment: Antifungal activity against Candida albicans ATCC 90028 after 48 hrs by CLSI method; type: functional, organism-based; conditions: ATCC 90028, 48 h; procedure, shortened: as §5
Candida albicans [11] = experiment: Antifungal activity against Candida albicans ATCC 32354 after 48 hrs by CLSI method; type: functional, organism-based; conditions: ATCC 32354, 48 h; procedure, shortened: as §5
SK-MEL = experiment: Cytotoxicity against human SK-MEL cells up to 32 uM by neutral red method; type: cell-based
Procedure, shortened: (§6)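 Neutral red uptake cytotoxicity, top concentration 32 μM.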

KB = experiment: Cytotoxicity against human KB cells up to 32 uM by neutral red method; type: cell-based; procedure, shortened: as §6
BT-549 = experiment: Cytotoxicity against human BT549 cells up to 32 uM by neutral red method; type: cell-based; procedure, shortened: as §6
SK-OV-3 = experiment: Cytotoxicity against human SKOV3 cells up to 32 uM by neutral red method; type: cell-based; procedure, shortened: as §6
Vero = experiment: Cytotoxicity against African green monkey Vero cells up to 32 uM by neutral red method; type: cell-based; conditions: chlorocebus sabaeus; procedure, shortened: as §6
LLC-PK1 = experiment: Cytotoxicity against pig LLC-PK1 cells up to 32 uM by neutral red method; type: cell-based, Sus scrofa; procedure, shortened: as §6
Candida albicans [12] = experiment: Antifungal activity against Candida albicans ATCC 14053 after 48 hrs by CLSI method; type: functional, organism-based; conditions: ATCC 14053, 48 h; procedure, shortened: as §5
Candida albicans [13] = experiment: Antifungal activity against Candida albicans ATCC 60193 after 48 hrs by CLSI method; type: functional, organism-based; conditions: ATCC 60193, 48 h; procedure, shortened: as §5
Aspergillus niger = experiment: Antifungal activity against Aspergillus niger ATCC 16404 after 48 h by CLSI method; conditions: ATCC 16404, 48 h
Aspergillus flavus = experiment: Antifungal activity against Aspergillus flavus ATCC 204304 after 48 h by CLSI method; conditions: ATCC 204304, 48 h
Aspergillus fumigatus [14] = experiment: Antifungal activity against Aspergillus fumigatus ATCC 90906 after 48 h by CLSI method; conditions: ATCC 90906, 48 h
Aspergillus fumigatus [15] = experiment: Antifungal activity against Aspergillus fumigatus ATCC 204305 after 48 h by CLSI method; conditions: ATCC 204305, 48 h

CCCCCCCCCC#CCCCCC(=O)O showed an IC50 (Trichophyton rubrum [1]) of 8.7 µM, an MFC (Trichophyton rubrum [1]) of 24.8 µM (≈ 6.26 µg/mL) and an MIC (Trichophyton rubrum [1]) of 24.8 µM (≈ 6.26 µg/mL). The IC50 (Trichophyton rubrum [2]) was 3.8 µM, the MFC (Trichophyton rubrum [2]) was 198 µM (≈ 50 µg/mL) and the MIC (Trichophyton rubrum [2]) was 31 µM (≈ 7.82 µg/mL). It also gave an IC50 [3] of 2.3 µM, an MFC [3] of 6.2 µM (≈ 1.56 µg/mL) and an MIC [3] of 4.6 µM (≈ 1.16 µg/mL). For the same compound, the IC50 [4] was 3.9 µM, the MFC [4] was 12.4 µM (≈ 3.13 µg/mL) and the MIC [4] was 9.3 µM (≈ 2.35 µg/mL). For the same compound, the IC50 (Cryptococcus neoformans [5]) was 1.2 µM, the MFC (Cryptococcus neoformans [5]) was 99.1 µM (≈ 25 µg/mL) and the MIC (Cryptococcus neoformans [5]) was 49.5 µM (≈ 12.5 µg/mL). It also gave an IC50 (Cryptococcus neoformans [6]) of 52.4 µM, an IC50 (Candida tropicalis) of 29.5 µM and an MFC (Candida tropicalis) of 99.1 µM (≈ 25 µg/mL). The MIC (Candida tropicalis) was 74.3 µM (≈ 18.8 µg/mL), the IC50 (Candida parapsilosis) was greater than 198 µM and the IC50 (Pichia kudriavzevii) was 2.9 µM. For the same compound, the MFC (Pichia kudriavzevii) was 49.5 µM (≈ 12.5 µg/mL), the MIC (Pichia kudriavzevii) was 6.2 µM (≈ 1.56 µg/mL) and the IC50 (Nakaseomyces glabratus) was greater than 198 µM. It also gave an IC50 (Candida albicans [7]) of 23.3 µM, an MFC (Candida albicans [7]) of 198 µM (≈ 50 µg/mL) and an MIC (Candida albicans [7]) of 99.1 µM (≈ 25 µg/mL). It also gave an IC50 (Candida albicans [8]) of 40.5 µM, an MIC (Candida albicans [8]) of 99.1 µM (≈ 25 µg/mL) and an IC50 (Candida albicans [9]) of 47.8 µM. It also gave an MIC (Candida albicans [9]) of 198 µM (≈ 50 µg/mL), an IC50 (Candida albicans [10]) of 56.8 µM and an MIC (Candida albicans [10]) of 99.1 µM (≈ 25 µg/mL). The IC50 (Candida albicans [11]) was 50.3 µM, the MIC (Candida albicans [11]) was 198 µM (≈ 50 µg/mL) and the Activity (SK-MEL) was “Non-toxic”. The Activity (KB) was “Non-toxic”, the Activity (BT-549) was “Non-toxic” and the Activity (SK-OV-3) was “Non-toxic”. For the same compound, the Activity (Vero) was “Non-toxic”, the Activity (LLC-PK1) was “Non-toxic” and the IC50 (Candida albicans [12]) was 81.8 µM. The IC50 (Candida albicans [13]) was 85.9 µM, the IC50 (Aspergillus niger) was 101 µM and the IC50 (Aspergillus flavus) was 106 µM. For the same compound, the MFC (Aspergillus flavus) was 198 µM (≈ 50 µg/mL), the MIC (Aspergillus flavus) was 198 µM (≈ 50 µg/mL) and the IC50 (Aspergillus fumigatus [14]) was 166 µM. The IC50 (Aspergillus fumigatus [15]) was 9.4 µM, the MFC (Aspergillus fumigatus [15]) was 198 µM (≈ 50 µg/mL) and the MIC (Aspergillus fumigatus [15]) was 37.1 µM (≈ 9.36 µg/mL).
